Source: publication PMC5094435 (Saudi Pharmaceutical Journal : SPJ, 2015)
Values after ≈ are worked out from the molar mass of the structure shown. Values joined by “and” are separate entries in the source; they are usually repeats but may differ in a detail not shown here. Identical values can stand only once.

Key:
Aspergillus flavus = experiment: Antifungal activity; format: cell-based; conditions: read-out: MIC, A. flavus
Outline: (§1)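 Run by the poison food technique against Aspergillus niger and Aspergillus flavus. Fluconazole was the reference drug.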

[1] = system: acetic acid induced writhing; experiment: Peripheral analgesic activity, acetic acid induced writhing method; format: in vivo, Swiss Albino mice; conditions: mice; for Peripheral analgesic activity (writhing test) No. of writhing: mean ± SEM; for Peripheral analgesic activity (writhing test) % Protection: vs control group
Outline: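 Writhing was induced with aqueous acetic acid in Swiss albino mice (20–30 g) of either sex, six per group. % Protection = (Wc − Wt)/Wc × 100, where Wc and Wt are the mean writhing counts of the control and test groups.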

Aspergillus niger = experiment: Antifungal activity; format: cell-based; conditions: read-out: MIC, A. niger
Outline: as §1

[2] = system: Escherichia coli (MTCC 1652); experiment: Antibacterial activity; format: cell-based; conditions: Escherichia coli, MTCC1652, read-out: MIC, E. coli
Outline: (§2)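 Screened by a standard method against S. aureus MTCC 96, B. subtilis MTCC 121, E. coli MTCC 1652 and P. aeruginosa MTCC 741. Ciprofloxacin was the reference antibiotic. Only compounds active at 100 μg/mL went on to MIC determination.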

[3] = system: carrageenan induced edema; experiment: Anti-inflammatory activity, carrageenan induced rat paw edema; format: in vivo, Wistar rats; conditions: inhibition of edema, rats
Outline: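 Used the Winter et al. paw oedema method in Wistar rats of either sex (160–200 g), housed six per cage and acclimatised 48 h. Percent inhibition of oedema was calculated at 1, 2, 3 and 4 h. Diclofenac served as the standard drug.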

[4] = system: Pseudomonas aeruginosa (MTCC 741); experiment: Antibacterial activity; format: cell-based; conditions: Pseudomonas aeruginosa, MTCC741, read-out: MIC, P. aeruginosa
Outline: as §2

[5] = system: Staphylococcus aureus (MTCC 96); experiment: Antibacterial activity; format: cell-based; conditions: MTCC96, read-out: MIC, S. aureus
Outline: as §2

[6] = system: tail immersion (hot water 55 °C); experiment: Central analgesic activity, tail immersion method; format: in vivo, Swiss albino mice; conditions: mice, mean ± SEM; for Central analgesic activity [tail immersion (reaction time in min)] 1 h: 1 h after the dosing; for Central analgesic activity [tail immersion (reaction time in min)] 2 h: 2 h after the dosing
Outline: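 Used the same mice from the writhing test after a washout period. Each mouse was held in a restrainer and the protruding tail (up to 5 cm) was dipped in 55 °C water. Withdrawal time was recorded as reaction time at 1 h and 2 h post-dose. Data are mean ± SEM, analysed by ANOVA followed by Dunnett's t test.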

[7] = system: Bacillus subtilis (MTCC 121); experiment: Antibacterial activity; format: cell-based; conditions: MTCC121, read-out: MIC, B. subtilis
Outline: as §2

mucosal damage = experiment: Acute ulcerogenic activity; format: in vivo, Albino rats; conditions: rats, mean ± SEM
Outline: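 Conducted in Albino rats (160–200 g, housed six per cage, acclimatised 48 h) following Cioli et al. Gastric mucosal damage was scored at the end of the study. Ulcerogenic potential (severity index) came from comparing the mean score of each treated group with that of the control rats.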

Row | MIC (Aspergillus flavus) | MIC (Aspergillus niger) | MIC [2] | MIC [4] | MIC [5] | MIC [7] | SMILES | Peripheral analgesic activity (writhing test) No. of writhing [1] | Peripheral analgesic activity (writhing test) % Protection [1] | % Inhibition ± SEM After 1 h [3] | % Inhibition ± SEM After 2 h [3] | % Inhibition ± SEM After 3 h [3] | Central analgesic activity [tail immersion (reaction time in min)] 1 h [6] | Central analgesic activity [tail immersion (reaction time in min)] 2 h [6] | Ulcerogenic activity (severity index) (mucosal damage) | % Inhibition ± SEM After 4 h [3]
1 | 12.5 µg/mL (≈ 30 µM) | 12.5 µg/mL (≈ 30 µM) | 50 µg/mL (≈ 120 µM) | 50 µg/mL (≈ 120 µM) | 6.25 µg/mL (≈ 15 µM) | 6.25 µg/mL (≈ 15 µM) | O=C1NC(c2ccc3ccccc3c2)=CC1=Cc1cc2cc(Cl)ccc2nc1Cl [Compound 6b, 3-[(2,6-Dichloroquinolin-3-yl)methylene]-5-(naphthalene-2-yl)-1H-pyrrol-2(3H)-one] | 13.8 ± 4.4^∗ | 67.14% | 62 ± 0.09^∗ % | 66 ± 0.18^∗∗ % | 53 ± 0.17% | 1.8 ± 0.2 min | 4.2 ± 0.6 min | 0.43 ± 0.33 | –
2 | 25 µg/mL (≈ 49.3 µM) | 50 µg/mL (≈ 98.5 µM) | 12.5 µg/mL (≈ 24.6 µM) | > 100 µg/mL | 25 µg/mL (≈ 49.3 µM) | 25 µg/mL (≈ 49.3 µM) | O=C1C(=Cc2cc3cc(Cl)ccc3nc2Cl)C=C(c2ccc3ccccc3c2)N1Cc1ccccc1 [Compound 7b, 1-Benzyl-3-[(2,6-dichloroquinolin-3-yl)methylene]-5-(naphthalene-2-yl)-1H-pyrrol-2(3H)-one] | 25.4 ± 4.8 | 39.52% | 84 ± 0.06^∗∗ % | 74 ± 0.21^∗∗ % | 70 ± 0.23^∗ % | 2.4 ± 0.3 min | 3.4 ± 0.2 min | 0.36 ± 0.35^∗ | –
3 | 25 µg/mL (≈ 55 µM) | 25 µg/mL (≈ 55 µM) | 50 µg/mL (≈ 110 µM) | > 100 µg/mL | 25 µg/mL (≈ 55 µM) | > 100 µg/mL | O=C1OC(c2ccc(-c3ccccc3)cc2)=CC1=Cc1cc2cc([N+](=O)[O-])ccc2nc1Cl [Compound 5h, 3-[(2-Chloro-6-nitroquinolin-3-yl)methylene]-5-(biphenyl-4-yl)furan-2(3H)-one] | 7.6 ± 2.3^∗∗ | – | 73 ± 0.08^∗∗ % | 58 ± 0.15^∗∗ % | 50 ± 0.13% | 4.3 min and 4.3 ± 0.4^∗∗ min | 6.2 min and 6.2 ± 1.5^∗ min | 0.40 ± 0.36 | –
4 | > 100 µg/mL | 50 µg/mL (≈ 91.9 µM) | 50 µg/mL (≈ 91.9 µM) | 50 µg/mL (≈ 91.9 µM) | 25 µg/mL (≈ 46 µM) | > 100 µg/mL | O=C1C(=Cc2cc3cc([N+](=O)[O-])ccc3nc2Cl)C=C(c2ccc(-c3ccccc3)cc2)N1Cc1ccccc1 [Compound 7h, 1-Benzyl-3-[(2-chloro-6-nitroquinolin-3-yl)methylene]-5-(biphenyl-4-yl)-1H-pyrrol-2(3H)-one] | 10.4 ± 3.7^∗∗ | – | 36 ± 0.13% | 65 ± 0.24^∗∗ % | 58 ± 0.34^∗ % | 5.5 min and 5.5 ± 0.3^∗∗ min | 6.4 min and 6.4 ± 0.3^∗ min | – | –
5 | 50 µg/mL (≈ 96.5 µM) | 25 µg/mL (≈ 48.3 µM) | 25 µg/mL (≈ 48.3 µM) | > 100 µg/mL | 25 µg/mL (≈ 48.3 µM) | 25 µg/mL (≈ 48.3 µM) | O=C1C(=Cc2cc3cc([N+](=O)[O-])ccc3nc2Cl)C=C(c2ccc3ccccc3c2)N1Cc1ccccc1 [Compound 7d, 1-Benzyl-3-[(2-chloro-6-nitroquinolin-3-yl)methylene]-5-(naphthalene-2-yl)-1H-pyrrol-2(3H)-one] | 21.0 ± 10.0^∗ | 50% | 83 ± 0.06^∗∗ % | 73 ± 0.15^∗∗ % | 66 ± 0.26% | 3.2 ± 0.4^∗ min | 5.4 ± 1.9 min | 0.40 ± 0.32 | –
6 | 50 µg/mL (≈ 93.7 µM) | 25 µg/mL (≈ 46.9 µM) | 25 µg/mL (≈ 46.9 µM) | 50 µg/mL (≈ 93.7 µM) | 12.5 µg/mL (≈ 23.4 µM) | 12.5 µg/mL (≈ 23.4 µM) | O=C1C(=Cc2cc3cc(Cl)ccc3nc2Cl)C=C(c2ccc(-c3ccccc3)cc2)N1Cc1ccccc1 [Compound 7f, 1-Benzyl-3-[(2,6-dichloroquinolin-3-yl)methylene]-5-(biphenyl-4-yl)-1H-pyrrol-2(3H)-one] | 12.8 ± 3.8^∗∗ | – | 84 ± 0.12% | 74 ± 0.19^∗∗ % | 63 ± 0.14^∗ % | 3.2 ± 0.2^∗ min | 6.2 min and 6.2 ± 1.5^∗ min | 0.53 ± 0.12 | –
7 | 25 µg/mL (≈ 58.3 µM) | 25 µg/mL (≈ 58.3 µM) | 12.5 µg/mL (≈ 29.1 µM) | 25 µg/mL (≈ 58.3 µM) | 12.5 µg/mL (≈ 29.1 µM) | 25 µg/mL (≈ 58.3 µM) | O=C1OC(c2ccc3ccccc3c2)=CC1=Cc1cc2cc([N+](=O)[O-])ccc2nc1Cl [Compound 5d, 3-[(2-Chloro-6-nitroquinolin-3-yl)methylene]-5-(naphthalene-2-yl)furan-2(3H)-one] | 6.0 ± 2.2^∗∗ | – | 79 ± 0.12^∗∗ % | 61 ± 0.15^∗∗ % | 56 ± 0.25^∗ % | 4.4 min and 4.4 ± 0.6^∗∗ min | 6.5 min and 6.5 ± 0.2 ^∗ min | – | –
8 | – | – | – | – | – | – | O=C(O)Cc1ccccc1Nc1c(Cl)cccc1Cl [Diclofenac, diclofenac, reference compound] | 4.2 ± 1.0^∗∗ | 90% | – | – | – | 8.2 ± 0.2^∗∗ min | 8.8 ± 0.2^∗∗ min | 0.86 ± 0.28 | 92%
9 | 50 µg/mL (≈ 120 µM) | 25 µg/mL (≈ 59.8 µM) | 25 µg/mL (≈ 59.8 µM) | 50 µg/mL (≈ 120 µM) | 12.5 µg/mL (≈ 29.9 µM) | 12.5 µg/mL (≈ 29.9 µM) | O=C1OC(c2ccc3ccccc3c2)=CC1=Cc1cc2cc(Cl)ccc2nc1Cl [Compound 5b, 3-[(2,6-Dichloroquinolin-3-yl)methylene]-5-(naphthalene-2-yl)furan-2(3H)-one] | 26.2 ± 4.1 | 37.61% | 74 ± 0.18^∗∗ % | 67 ± 0.06^∗∗ % | 39 ± 0.29% | 3.2 ± 0.2^∗ min | 4.4 ± 0.5 min | 0.33 ± 0.35^∗ | –
10 | 25 µg/mL (≈ 55.1 µM) | 25 µg/mL (≈ 55.1 µM) | 25 µg/mL (≈ 55.1 µM) | 25 µg/mL (≈ 55.1 µM) | 6.25 µg/mL (≈ 13.8 µM) | 12.5 µg/mL (≈ 27.5 µM) | O=C1NC(c2ccc(-c3ccccc3)cc2)=CC1=Cc1cc2cc([N+](=O)[O-])ccc2nc1Cl [Compound 6h, 3-[(2-Chloro-6-nitroquinolin-3-yl)methylene]-5-(biphenyl-4-yl)-1H-pyrrol-2(3H)-one] | – | – | 58 ± 0.19^∗ % | 58 ± 0.05^∗∗ % | 50 ± 0.18% | – | – | – | 48 ± 0.15^∗ %
